In paper PMC6282443 (Journal of Enzyme Inhibition and Medicinal Chemistry, 2018):
Entries after “also recorded” stand apart in the source; their conditions may differ. Read-outs that look alike come from different tables or passages of the source.

Key:
[1] = test system: T790M/L858R double mutant over wild-type EGFR; conditions: cited from earlier work
[2] = test system: A549 cells; experiment: Annexin V-FITC/PI apoptosis assay by flow cytometry; type: cell-based, human; conditions: A549, 2.5 μM, 48 h; untreated control 12.18%
How it was run: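 A549 cells seeded at 1 × 10^6 cells/well in RPMI 1640 and exposed to test compound for 48 h. Cells stained with Annexin V-FITC and propidium iodide for 30 min at 4 °C in the dark, then analysed by flow cytometry to give quadrant populations.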

[3] = test system: A549 cells; experiment: cells; type: cell-based, human; conditions: read-out: Anti-proliferative activity IC50, A549
[4] = test system: A549 cells; experiment: Cell cycle distribution by flow cytometry; type: cell-based, human
[5] = test system: H1975 cells; type: cell-based, human; conditions: for IC50: read-out: Anti-proliferative activity IC50, H1975, 72 h; for IC50 / inhibitory activity against H1975 cells (in words): H1975, MTT
[6] = test system: MCF-7 cells; experiment: MTT anti-proliferative assay, MCF-7; type: cell-based, human; conditions: read-out: Anti-proliferative activity IC50, MCF-7
[7] = test system: HepG2 cells; experiment: MTT anti-proliferative assay, HepG2; type: cell-based, human; conditions: read-out: Anti-proliferative activity IC50, HepG2
[8] = test system: A549 cells; experiment: Acridine orange; type: cell-based, human; conditions: A549, AO single staining

Row | IC50 ([3]; A549, MTT, 72 h) | IC50 [5] | IC50 ([6]; MCF-7, MTT, 72 h) | IC50 ([7]; HepG2, MTT, 72 h) | Compound | inhibitory activity against H1975 cells (in words) [5] | other results
1 | – | – | – | – | C=CC(=O)Nc1cc(Nc2nccc(-c3cn(C)c4ccccc34)n2)c(OC)cc1N(C)CCN(C)C [AZD9291] | – | selectivity for the T790M/L858R double mutant over wild-type EGFR [1]: 200 fold
2 | – | – | – | – | O=C(N/N=C/c1cnc(N2CCCC2)nc1)Nc1cc2c(Nc3ccc(F)c(Cl)c3)ncnc2cc1O[C@H]1CCOC1 [Compound 14, (S,E)-N-(4-((3-chloro-4-fluorophenyl)amino)-7-((tetrahydrofuran-3-yl)oxy)quinazolin-6-yl)-2-((2-(pyrrolidin-1-yl)pyrimidin-5-yl)methylene)hydrazine-1-carboxamide] | – | apoptotic cells (early + late) [2]: 34.9%; IC50 ([3]; Homo sapiens, A549, 72 h): 5.9 ± 0.25 µM; cell cycle arrest phase (in words) ([4]; A549): S phase arrest; also recorded: arrested the cell cycle at the S phase; proportion of cells in S phase ([4]; A549, 2.5 μM): 50.68%; proportion of cells in G0/G1 phase ([4]; A549, 2.5 μM, control 26.57%): 23.62%; proportion of cells in G2/M phase ([4]; A549, 2.5 μM, control 29.4%): 25.7%; G0/G1 (%) ([4]; A549, 25 μM, 48 h, DMSO 26.57): 23.62%; G2/M (%) ([4]; A549, 25 μM, 48 h, DMSO 29.40): 25.70%; S (%) ([4]; A549, 25 μM, 48 h, DMSO 44.03): 50.68%; selectivity for H1975 cells (in words) ([5]; versus HepG2, A549, MCF-7): slight selectivity; IC50 ([6]; Homo sapiens, MCF7, 72 h): 2.37 ± 0.34 µM; IC50 ([7]; Homo sapiens, HepG2, 72 h): 4.63 ± 0.36 µM; induction of A549 cell apoptosis by AO staining (in words) [8]: can induce A549 cell apoptosis
3 | 34.8 ± 1.26 µM | 41.2 ± 2.07 µM | 27.5 ± 1.29 µM | 28.4 ± 1.78 µM | COc1cc2ncnc(Nc3ccc(F)c(Cl)c3)c2cc1NC(=O)N/N=C/c1ccc(OCCCN2CCOCC2)cc1 [Compound 47, (E)-N-(4-((3-chloro-4-fluoropheny)amino)-7-methoxyquinazolin-6-yl)-2-(4-(3-morpholinopropoxy)benzylidene)hydrazine-1-carboxamide] | – | –
4 | 36.4 ± 2.78 µM | 49.3 ± 4.68 µM | 44.2 ± 3.75 µM | 46.7 ± 4.46 µM | (E)-N-(4-((3-chloro-4-fluoropheny)amino)-7-methoxyquinazolin-6-yl)-2-(4-(2-(pyrrolidin-1-yl)ethoxy)benzylid ene)hydrazine-1-carboxamide [Compound 33] | – | –
5 | 2.96 ± 0.36 µM | 10.2 ± 1.26 µM | 12.2 ± 0.89 µM | 14.5 ± 1.27 µM | (E)-N-(4-((3-chloro-4-fluoropheny)amino)-7-methoxyquinazolin-6-yl)-2-(4-(3-(4-methylpiperazin-1-yl)propoxy) benzylidene)hydrazine-1-carboxamide [Compound 48] | moderate inhibitory activity | –
6 | 43.1 ± 3.34 µM | > 100 µM | > 100 µM | > 100 µM | (E)-N-(4-((3-chloro-4-fluoropheny)amino)-7-methoxyquinazolin-6-yl)-2-(4-(3-(dimethylamino)propoxy)benzyl idene)hydrazine-1-carboxamide [Compound 43] | – | –
7 | 23.2 ± 1.47 µM | 38.2 ± 1.23 µM | 16.9 ± 1.34 µM | 24.5 ± 1.27 µM | (E)-N-(4-((3-chloro-4-fluoropheny)amino)-7-methoxyquinazolin-6-yl)-2-(4-(3-(pyrrolidin-1-yl)propoxy)benzyli dene)hydrazine-1-carboxamide [Compound 45] | – | –
8 | 2.52 ± 0.54 µM | 11.2 ± 1.34 µM | 10.8 ± 0.68 µM | 13.4 ± 0.54 µM | (S,E)-N-(4-((3-chloro-4-fluoropheny)amino)-7-((tetrahydrofuran-3-yl)oxy)quinazolin-6-yl)-2-(4-(2-(4-methylpi perazin-1-yl)ethoxy)benzylidene)hydrazine-1-carboxamide [Compound 42] | moderate inhibitory activity | –
9 | 3.01 ± 0.54 µM | > 100 µM | 1.99 ± 0.68 µM | 1.91 ± 0.34 µM | (S,E)-N-(4-((3-chloro-4-fluoropheny)amino)-7-((tetrahydrofuran-3-yl)oxy)quinazolin-6-yl)-2-(4-(2-(diethylamin o)ethoxy)benzylidene)hydrazine-1-carboxamide [Compound 38] | poorer cellular activity | –
10 | 9.48 ± 0.86 µM | 32.8 ± 1.27 µM | 6.21 ± 0.68 µM | 5.04 ± 0.64 µM | (S,E)-N-(4-((3-chloro-4-fluorophenyl)amino)-7-((tetrahydrofuran-3-yl)oxy)quinazolin-6-yl)-2-(4-(3-(diethylamin o)propoxy)benzylidene)hydrazine-1-carboxamide [Compound 49] | poorer cellular activity | –
